The values below come from ChEMBL document CHEMBL4219091, “Pharmacophore requirements for HIV-1 reverse transcriptase inhibitors that selectively "Freeze" the pre-translocated complex during the polymerization catalytic cycle” (Bioorg Med Chem, 2018).

The source made the active and inactive calls. No cut-off for these calls is given here. A value given as a limit tells only on which side of the number the result lay.

Assay [1] deals with T1, Human immunodeficiency virus type 1 reverse transcriptase (Human immunodeficiency virus 1, UniProt Q72547). In words: Inhibition of HIV1 reverse transcriptase p66/p51 polymerase using PPT57 DNA/Cy5-labeled PPT24 as template/primer preincubated for 10 mins followed by dNTP addition measured after 5 mins by bromophenol blue staining based phosphor imaging analysis. The method, boiled down:
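Gel-based DNA synthesis: PPT57 DNA template (3-fold molar excess) heat-annealed to 50 nM 5'-Cy5-labeled PPT24 primer; 200 nM RT in 50 mM Tris-HCl pH 7.8, 50 mM NaCl, 6 mM MgCl2. Started with 0.5 mM each dNTP, 5 min, 12% denaturing gel.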

The target of assay [2] is T1, Human immunodeficiency virus type 1 reverse transcriptase. Nature of the assay: Inhibition of HIV1 reverse transcriptase p66/p51 RNase H preincubated for 10 mins followed by PBS-22dpol/radiolabeled PBS-14r8d addition measured after 5 mins. The essentials: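 Inhibitors titrated up to 250 µM (≤5% final DMSO), 10 min preincubation at 37 °C before reaction start.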
The target of assay [3] is Human immunodeficiency virus type 1 reverse transcriptase (Human immunodeficiency virus 1) (UniProt Q72547). Nature of the assay: Inhibition of HIV1 reverse transcriptase p66/p51 assessed as freezing of template-primer-enzyme complex at pretranslocated stage at 100 uM using 5'-radiolabeled PBS36c DNA/5'-TTCTGACTAAAAGGGTCTGAGGGAT-3 as template/primer preincubated for 10 mins followed by Fe2+ addition by site-specific foot printing assay. The method, boiled down: (§1)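 Fe2+ chemical footprinting: 50 nM 5'-radiolabeled PBS36c DNA template annealed to 150 nM primer, incubated with 750 nM HIV-1 RT in 120 mM sodium cacodylate (pH 7), 20 mM NaCl, 6 mM MgCl2. Compound added at fixed or increasing concentrations, 10 min preincubation at 37 °C. Screening at fixed concentration, 10 µM or 100 µM depending on compound.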

The target of assay [4] is T1, Human immunodeficiency virus type 1 reverse transcriptase. Nature of the assay: Inhibition of HIV1 reverse transcriptase p66/p51. The method, boiled down: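 Gel-based DNA synthesis: PPT57 DNA template (3-fold molar excess) heat-annealed to 50 nM 5'-Cy5-labeled PPT24 primer; 200 nM RT in 50 mM Tris-HCl pH 7.8, 50 mM NaCl, 6 mM MgCl2. Inhibitor titrated up to 250 µM (≤5% final DMSO), 10 min preincubation at 37 °C. Started with 0.5 mM each dNTP, 5 min, 12% denaturing gel. IC50 from variable-slope curve fit, ≥3 independent determinations.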

Assay [5] has as its target Human immunodeficiency virus type 1 reverse transcriptase (Human immunodeficiency virus 1, UniProt Q72547, M184V). Nature of the assay: Inhibition of HIV1 reverse transcriptase p66/p51 polymerase M184V mutant using PPT57 DNA/Cy5-labeled PPT24 as template/primer preincubated for 10 mins followed by dNTP addition measured after 5 mins by bromophenol blue staining based phosphor imaging analysis. The essentials:
(§2)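 Template/primer: Cy5-labelled PPT24 primer (50 nM) heat-annealed to a 3-fold molar excess of PPT57 DNA template. Incubated with 200 nM RT in 50 mM Tris-HCl pH 7.8, 50 mM NaCl, 6 mM MgCl2. Inhibitor titrated up to […], with at most 5% final DMSO. Pre-incubated 10 min at 37 °C. Started with 0.5 mM each dNTP, run 5 min, stopped with formamide dye. Products resolved on 12% denaturing PAGE and imaged. Normalized data fitted to a variable-slope log[inhibitor]–response curve to give IC50.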

The target in assay [6] is Human immunodeficiency virus type 1 reverse transcriptase (Human immunodeficiency virus 1, UniProt Q72547, K65R). Nature of the assay: Inhibition of HIV1 reverse transcriptase p66/p51 polymerase K65R mutant using PPT57 DNA/Cy5-labeled PPT24 as template/primer preincubated for 10 mins followed by dNTP addition measured after 5 mins by bromophenol blue staining based phosphor imaging analysis. The method, boiled down:
as §2

Assay [7] has as its target Human immunodeficiency virus type 1 reverse transcriptase (Human immunodeficiency virus 1) (UniProt Q72547). In words: Ratio of IC50 for HIV1 reverse transcriptase p66/p51 RNase H to IC50 for HIV1 reverse transcriptase p66/p51 polymerase.
For assay [8], the system named is Human immunodeficiency virus 1. In words: Ratio of IC50 for HIV1 reverse transcriptase p66/p51 polymerase K65R mutant to IC50 for HIV1 reverse transcriptase p66/p51 polymerase wild type.
The target of assay [9] is Human immunodeficiency virus type 1 reverse transcriptase (Human immunodeficiency virus 1, UniProt Q72547, E89K). Nature of the assay: Inhibition of HIV1 reverse transcriptase p66/p51 polymerase E89K mutant using PPT57 DNA/Cy5-labeled PPT24 as template/primer preincubated for 10 mins followed by dNTP addition measured after 5 mins by bromophenol blue staining based phosphor imaging analysis. The method, boiled down:
as §2

The test system of assay [10] is Human immunodeficiency virus 1. In words: Ratio of IC50 for HIV1 reverse transcriptase p66/p51 polymerase E89K mutant to IC50 for HIV1 reverse transcriptase p66/p51 polymerase wild type.
For assay [11], the target named is Human immunodeficiency virus type 1 reverse transcriptase (Human immunodeficiency virus 1) (UniProt Q72547). In words: Inhibition of HIV1 reverse transcriptase p66/p51 assessed as freezing of template-primer-enzyme complex at pretranslocated stage using 5'-radiolabeled PBS36c DNA/5'-TTCTGACTAAAAGGGTCTGAGGGAT-3 as template/primer preincubated for 10 mins followed by Fe2+ addition by site-specific foot printing assay. The method, boiled down:
as §1

Assay [12] concerns Human immunodeficiency virus 1. In words: Ratio of IC50 for HIV1 reverse transcriptase p66/p51 polymerase M184V mutant to IC50 for HIV1 reverse transcriptase p66/p51 polymerase wild type.
Assay [13] addresses Human immunodeficiency virus type 1 reverse transcriptase (Human immunodeficiency virus 1) (UniProt Q72547). Nature of the assay: Inhibition of HIV1 reverse transcriptase p66/p51 assessed as freezing of template-primer-enzyme complex at […] stage at 10 uM using 5'-radiolabeled PBS36c DNA/5'-TTCTGACTAAAAGGGTCTGAGGGAT-3 as template/primer preincubated for 10 mins followed by Fe2+ addition by site-specific foot printing assay. The method, boiled down: as §1

For `CC(C)c1ccc(-c2nc(O)c(O)c(C(=O)O)n2)cc1`, the IC50 (in general, the concentration at which inhibition is half-maximal) in [1] was 22 µM. For the compound `Cc1cccc(-c2nc(O)c(O)c(C(=O)O)n2)c1`, the IC50 in [1] was found to be 49 µM. For the compound `O=C(O)c1nc(-c2cccc(Cl)c2)nc(O)c1O`, the IC50 in assay [1] is 18 µM. As for `COc1ccc(-c2cc3c(NCc4nc(O)c(O)c(C(=O)O)n4)ncnc3nc2SC)cc1`, the IC50 amounted to 2 µM in [2] and 62 µM in [1]. `Nc1ncnc2c1ncn2CCc1nc(O)c(O)c(C(=O)O)n1` yielded an IC50 in assay [1] of 41 µM. On the same count and under the same terms, under `CSc1nc2ncnc(NCc3nc(O)c(O)c(C(=O)O)n3)c2cc1Br` stands over 100 µM. `COC(=O)c1nc(-c2ccc(C)c(Br)c2)nc(O)c1O` came in with a concentration for half-maximal inhibition (IC50) in assay [1] of over 100 µM.

Take `O=C(Nc1ccc(-c2cccc(NC(P(=O)(O)O)P(=O)(O)O)c2)cc1)C1CC1`: the figures for the IC50 in assay [2] and in assay [4] were 0.8 µM and over 50 µM, respectively. Moreover, the “Active/not active call for freezing the pre-translocated complex” value in assay [3] is “inactive”. In assay [1], `O=C(O)c1nc(-c2ccc(Cl)cc2)[nH]c(=O)c1O` registered an IC50 of 4.5 µM. Same read-out and setting: for `O=C(O)c1nc(-c2cccc(-c3ccc(F)c(F)c3)c2)nc(O)c1O` the value was over 100 µM.

Compound `O=C(O)c1nc(Cc2ccc(Cl)cc2)nc(O)c1O` came in with an IC50 in assay [1] of 97 µM. Consider `Cc1ccc(-c2nc(O)c(O)c(C(=O)O)n2)cc1Br`, for which the IC50 is 23 µM in [2]; 1.4 to 1.74 µM in [1]; 2.79 µM in [5]; 1.13 µM in [6]; 4.63 µM in assay [9]. The Ratio IC50 in assay [7] was over 10; in assay [8] it was under 2; in assay [10], 2.7; in assay [12] it was under 2. Also, the inhibition result in [11] was “Dose-dependent effect”. `CNC(=O)c1nc(-c2ccc(C)c(Br)c2)nc(O)c1O`: the IC50 in assay [1] was over 100 µM.

In assay [1], `O=C(O)c1nc(-c2cc(C(F)(F)F)cc(C(F)(F)F)c2)nc(O)c1O` came in with an IC50 of 20 µM. Further, the “Active/not active call for freezing the pre-translocated complex” value in assay [3] is “inactive”. `O=C(O)c1nc(-c2cccc(Br)c2)nc(O)c1O` displayed an IC50 in [1] of 14 µM. Also, the “Active/not active call for freezing the pre-translocated complex” value in assay [3] is “Active”.

In the case of `Cn1c2ccccc2c2c1cc(C#N)c(=O)n2-c1ccc([N+](=O)[O-])cc1`, the inhibition entry in [13] is “Active”.

With `Cc1ccc(-c2nc(O)c(O)c(C(=O)O)n2)cc1Cl`, the half-inhibitory concentration (IC50) is 25 µM in assay [2] and 1.6 µM in assay [1]. Besides, in assay [7], the Ratio IC50 is over 10. Moreover, the inhibition entry in assay [11] is “Dose-dependent effect”.

As to `Cc1noc(C)c1-c1ccc(-c2nc(O)c(O)c(C(=O)O)n2)cc1`, the IC50 in [1] is over 100 µM. `O=P(O)(O)C(Nc1cccc(Br)c1)P(=O)(O)O`: the “Active/not active call for freezing the pre-translocated complex” value in assay [3] was “Active”. `O=C(O)c1nc(CNc2ncnc3ncccc23)nc(O)c1O` gave an IC50 in [1] of 65 µM. With `COc1ccc(-c2cnc3ncnc(NCc4nc(O)c(O)c(C(=O)O)n4)c3c2)cc1`, the IC50 in assay [2] was found to be 1.5 µM; in [1], 25 µM. Besides, the “Active/not active call for freezing the pre-translocated complex” value in [3] is “inactive”. The compound `O=C(O)c1nc(-c2ccc(Br)cc2)nc(O)c1O` yielded a 50% inhibitory concentration (IC50) in assay [1] of 2.8 µM. The compound `O=C(O)c1nc(CNc2ncnc3ncc(Br)cc23)nc(O)c1O` registered an IC50 in assay [1] of 49 µM. Besides, in assay [3], the “Active/not active call for freezing the pre-translocated complex” value is “inactive”. In assay [1], `Cc1ccc(-c2nc(O)c(O)c(C(=O)O)n2)cc1` had an IC50 of 6.3 µM.

`Nc1ncnc2c1ncn2Cc1nc(O)c(O)c(C(=O)O)n1` came in with an IC50 in [1] of over 100 µM. In the case of `O=C(O)c1nc(-c2ccccc2)nc(O)c1O`, the IC50 in assay [1] is over 100 µM. In turn, `O=C(O)c1nc(-c2cccs2)nc(O)c1O` had an IC50 in [1] of 46 µM.
